Usually IC50 stands for the concentration that gives 50% inhibition.

From ChEMBL document CHEMBL5244249, “Discovery of tofacitinib derivatives as orally active antitumor agents based on the scaffold hybridization strategy” (Eur J Med Chem, 2020) come the findings set out here.

One data set has as its system NCI-H1975. In words: Antiproliferative activity against human NCI-H1975 cells assessed as inhibition of cell growth incubated for 72 hrs by MTT assay. Type of data set: functional, cell-based. Particulars: NCI-H1975, 72 h.
The test system of a further data set is MGC-803. In words: Antiproliferative activity against human MGC-803 cells assessed as inhibition of cell growth incubated for 72 hrs by MTT assay. Type of data set: functional, cell-based. To be noted: MGC-803, 72 h. In a few lines: (§1)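 Antiproliferative screen in gastric cancer lines MGC-803, HGC-27 and BGC-823 by MTT assay; IC50 reported as mean ± SD.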
A general note: Tetrazolium dyes change colour on reduction, which living cells bring about.

Another data set relates to PC-9. The experiment in a line: Antiproliferative activity against human PC-9 cells assessed as inhibition of cell growth incubated for 72 hrs by MTT assay. Particulars: PC-9, 72 h. The class given is functional, cell-based.
Another data set deals with MCF7. In words: Antiproliferative activity against human MCF7 cells assessed as inhibition of cell growth incubated for 72 hrs by MTT assay. The class given is functional, cell-based. Particulars: MCF7, 72 h.
A further data set concerns BGC-823. In words: Antiproliferative activity against human BGC-823 cells assessed as inhibition of cell growth incubated for 72 hrs by MTT assay. The class given is functional, cell-based. Particulars: BGC-823, 72 h. In short, it runs like this: as §1
Data set [1] can be described thus: Cytotoxicity against human GES1 cells assessed as inhibition of cell growth incubated for 72 hrs by MTT assay. Type of data set: toxicity, cell-based.
In a further data set the test system is HGC-27. In words: Antiproliferative activity against human HGC-27 cells assessed as inhibition of cell growth incubated for 72 hrs by MTT assay. Particulars: HGC-27, 72 h. Type of data set: functional, cell-based. In short, it runs like this:
as §1

Each structure is given as a SMILES string.

As to `C[C@@H]1CCN(C(=O)CC#N)C[C@@H]1N(C)c1ncnc2[nH]ccc12` [TOFACITINIB], the IC50 with NCI-H1975, in the data set with MGC-803, in the data set on PC-9 and with MCF7 was greater than 100 µM throughout.

Turning to `C=CCSc1nc2nc(C)cc(N3CC[C@@H](C)[C@@H](N(C)c4ncnc5[nH]ccc45)C3)n2n1`, the results for the half-maximal inhibitory concentration (IC50) in the data set with BGC-823, in the data set with HGC-27 and in the data set with MGC-803 were 40.9 µM, 35.2 µM and 32.5 µM, respectively. In addition, the IC50 at 72 h in data set [1] is greater than 100 µM.

`Cc1cc(N2CC[C@@H](C)[C@@H](N(C)c3ncnc4[nH]ccc34)C2)n2nc(SCc3ccc(F)cc3)nc2n1`: the half-maximal inhibitory concentration (IC50) in the data set on BGC-823 is 44.3 µM; with HGC-27 it was 26 µM; with MGC-803 it was 11.9 µM. Besides, the concentration for half-maximal inhibition (IC50) at 72 h in data set [1] was found to be 12.3 µM.

`C[C@@H]1CCN(c2cc(-c3ccccc3)nc3ncnn23)C[C@@H]1N(C)c1ncnc2[nH]ccc12`: the half-inhibitory concentration (IC50) in the data set on BGC-823 was greater than 100 µM; in the data set on HGC-27, greater than 100 µM; with MGC-803, 84.9 µM. Further, the IC50 at 72 h in data set [1] was greater than 100 µM.

For `CCc1cc(N2CC[C@@H](C)[C@@H](N(C)c3ncnc4[nH]ccc34)C2)n2ncnc2n1`, the figures for the IC50 in the data set with BGC-823, in the data set on HGC-27 and with MGC-803 were 82.2 µM, greater than 100 µM and 80.2 µM, respectively. Besides, the concentration for half-maximal inhibition (IC50) at 72 h in data set [1] is greater than 100 µM.

Consider `Cc1cc(N2CC[C@@H](C)[C@@H](N(C)c3ncnc4[nH]ccc34)C2)n2nc(SCc3csc4ccc(Cl)cc34)nc2n1`, for which the IC50 in the data set on BGC-823, with HGC-27 and in the data set on MGC-803 was greater than 100 µM in each case. Moreover, in data set [1], the IC50 at 72 h was greater than 100 µM.

Take `Cc1cc(N2CC[C@@H](C)[C@@H](N(C)c3ncnc4[nH]ccc34)C2)n2nc(SCc3ccc([N+](=O)[O-])cc3)nc2n1`: the 50% inhibitory concentration (IC50) with BGC-823 was 59.6 µM; in the data set on HGC-27, 29.4 µM; in the data set with MGC-803, 26.9 µM. In addition, the half-inhibitory concentration (IC50) at 72 h in data set [1] turned out to be 36.6 µM.

In the case of `Cc1cc(N2CC[C@@H](C)[C@@H](N(C)c3ncnc4[nH]ccc34)C2)n2nc(SCCCc3ccccc3)nc2n1`, the IC50 with BGC-823, with HGC-27 and with MGC-803 was greater than 100 µM throughout. Moreover, the IC50 at 72 h in data set [1] was greater than 100 µM.

For the compound `Cc1nc2nc(SCc3ccc(Cl)cc3)nn2c(N2CC[C@@H](C)[C@@H](N(C)c3ncnc4[nH]ccc34)C2)c1C`, the IC50 was greater than 100 µM with BGC-823, greater than 100 µM in the data set with HGC-27 and 90.5 µM with MGC-803. In addition, in data set [1], the 50% inhibitory concentration (IC50) at 72 h stood at 99.2 µM.

For the compound `Cc1cc(N2CC[C@@H](C)[C@@H](N(C)c3ncnc4[nH]ccc34)C2)n2nc(SCc3cc(Cl)ccc3Cl)nc2n1`, the half-maximal inhibitory concentration (IC50) in the data set with BGC-823 is 18.9 µM; in the data set on HGC-27, 19.2 µM; in the data set on MGC-803 it was 9.85 µM. Besides, in data set [1], the IC50 at 72 h was found to be 87.5 µM.

For the compound `Cc1cc(N2CC[C@@H](C)[C@@H](N(C)c3ncnc4[nH]ccc34)C2)n2nc(SCC3CCCCC3)nc2n1`, the IC50 in the data set on BGC-823 is 16.3 µM; with HGC-27, 11.5 µM; in the data set on MGC-803, 9.17 µM. Also, the half-inhibitory concentration (IC50) at 72 h in data set [1] came to 98.2 µM.

On to `Cc1cc(N2CC[C@@H](C)[C@@H](N(C)c3ncnc4[nH]ccc34)C2)n2nc(SCc3cc(=O)oc4c3ccc3ccccc34)nc2n1`, for which the IC50 in the data set with BGC-823, in the data set with HGC-27 and with MGC-803 was greater than 100 µM throughout. Moreover, the IC50 at 72 h in data set [1] was greater than 100 µM.

For the compound `Cc1cc(N2CC[C@@H](C)[C@@H](N(C)c3ncnc4[nH]ccc34)C2)n2nc(SCc3nc4ccccc4[nH]3)nc2n1`, the IC50 in the data set on BGC-823 was greater than 100 µM; with HGC-27, greater than 100 µM; with MGC-803, 21.2 µM. For the same compound, the IC50 at 72 h in data set [1] came out at 40.2 µM.

In the case of `Cc1cc(N2CC[C@@H](C)[C@@H](N(C)c3ncnc4[nH]ccc34)C2)n2nc(SCCc3ccccc3)nc2n1`, the concentration for half-maximal inhibition (IC50) in the data set on BGC-823 worked out at 28 µM; with HGC-27, 11.8 µM; with MGC-803, 6.19 µM. The half-inhibitory concentration (IC50) at 72 h in data set [1] was determined as 66.2 µM.

For the compound `Cc1cc(N2CC[C@@H](C)[C@@H](N(C)c3ncnc4[nH]ccc34)C2)n2nc(SCc3ccccc3)nc2n1`, the IC50 was 14.3 µM in the data set with BGC-823, 13.9 µM in the data set with HGC-27 and 5.87 µM in the data set with MGC-803. The IC50 at 72 h in data set [1] turned out to be 67.2 µM.

As to `Cc1cc(N2CC[C@@H](C)[C@@H](N(C)c3ncnc4[nH]ccc34)C2)n2nc(SCc3ccc(Br)cc3)nc2n1`, the half-inhibitory concentration (IC50) amounted to 28 µM in the data set on BGC-823, 19.5 µM in the data set on HGC-27 and 4.02 µM in the data set on MGC-803. The 50% inhibitory concentration (IC50) at 72 h in data set [1] is 55.6 µM.

Regarding `Cc1cc(N2CC[C@@H](C)[C@@H](N(C)c3ncnc4[nH]ccc34)C2)n2nc(SCc3ccccc3Br)nc2n1`, the IC50 in the data set on BGC-823 was determined as 81.1 µM; with HGC-27, 21.3 µM; in the data set on MGC-803, 27 µM. Also, the IC50 at 72 h in data set [1] was greater than 100 µM.

Turning to `Cc1cc(N2CC[C@@H](C)[C@@H](N(C)c3ncnc4[nH]ccc34)C2)n2ncnc2n1`, the IC50 with BGC-823 is 67.4 µM; with HGC-27, 11.3 µM; in the data set on NCI-H1975, 22.2 µM; in the data set with MGC-803, 4.35 µM; in the data set with PC-9, 20.9 µM; in the data set on MCF7 it was 33.8 µM. For the same compound, the half-inhibitory concentration (IC50) at 72 h in data set [1] came out at 57.9 µM.

With `Cc1cc(N2CC[C@@H](C)[C@@H](N(C)c3ncnc4[nH]ccc34)C2)n2nc(SCC3CC3)nc2n1`, the figures for the IC50 with BGC-823, in the data set with HGC-27 and with MGC-803 were 36.5 µM, 21.4 µM and 9.54 µM, respectively. The half-inhibitory concentration (IC50) at 72 h in data set [1] was 27.9 µM.

Take `CCCCCc1c(C)nc2nc(SCc3ccc(Cl)cc3)nn2c1N1CC[C@@H](C)[C@@H](N(C)c2ncnc3[nH]ccc23)C1`: the figures for the IC50 in the data set with BGC-823, in the data set with HGC-27 and in the data set with MGC-803 were 32.3 µM, greater than 100 µM and greater than 100 µM, respectively. Also, the concentration for half-maximal inhibition (IC50) at 72 h in data set [1] is greater than 100 µM.

For the compound `C[C@@H]1CCN(c2c3c(nc4ncnn24)CCC3)C[C@@H]1N(C)c1ncnc2[nH]ccc12`, the IC50 was greater than 100 µM in the data set on BGC-823, 50.5 µM in the data set on HGC-27 and 55.9 µM in the data set on MGC-803. The half-maximal inhibitory concentration (IC50) at 72 h in data set [1] was greater than 100 µM.

As to `Cc1ccc(CSc2nc3nc(C)cc(N4CC[C@@H](C)[C@@H](N(C)c5ncnc6[nH]ccc56)C4)n3n2)cc1`, the figures for the IC50 in the data set on BGC-823, in the data set on HGC-27 and in the data set on MGC-803 were 69.5 µM, 15.2 µM and 5.86 µM, respectively. For the same compound, in data set [1], the concentration for half-maximal inhibition (IC50) at 72 h was determined as 82.5 µM.

`Cc1cc(N2CC[C@@H](C)[C@@H](N(C)c3ncnc4[nH]ccc34)C2)n2nc(SCc3ccc(F)c(Cl)c3)nc2n1`: the half-maximal inhibitory concentration (IC50) in the data set with BGC-823 was 98.9 µM; in the data set on HGC-27, greater than 100 µM; with MGC-803, 52 µM. The IC50 at 72 h in data set [1] is greater than 100 µM.

Turning to `COc1ccc(CSc2nc3nc(C)cc(N4CC[C@@H](C)[C@@H](N(C)c5ncnc6[nH]ccc56)C4)n3n2)cc1`, the 50% inhibitory concentration (IC50) amounted to 69.9 µM in the data set on BGC-823, 18.2 µM in the data set on HGC-27 and 15.2 µM in the data set on MGC-803. For the same compound, in data set [1], the IC50 at 72 h is greater than 100 µM.

In the case of `O=c1[nH]cc(F)c(=O)[nH]1` [FLUOROURACIL], the IC50 with BGC-823 stood at 5.89 µM; with HGC-27 it was 5.75 µM; in the data set on NCI-H1975, 2.67 µM; in the data set on MGC-803, 3.79 µM; with PC-9 it was 3.25 µM; with MCF7, 4.76 µM. For the same compound, the IC50 at 72 h in data set [1] amounted to 2.37 µM.

Take `Cc1cc(N2CC[C@@H](C)[C@@H](N(C)c3ncnc4[nH]ccc34)C2)n2nc(SCc3ccc(Cl)cc3)nc2n1`: the IC50 is 26.3 µM with BGC-823, 18.4 µM in the data set with HGC-27 and 16 µM in the data set with MGC-803. In data set [1], the half-maximal inhibitory concentration (IC50) at 72 h was greater than 100 µM.

With `C#CCSc1nc2nc(C)cc(N3CC[C@@H](C)[C@@H](N(C)c4ncnc5[nH]ccc45)C3)n2n1`, the IC50 turned out to be 62.1 µM in the data set on BGC-823, 35.1 µM in the data set with HGC-27 and 18.1 µM in the data set on MGC-803. Besides, the half-maximal inhibitory concentration (IC50) at 72 h in data set [1] was greater than 100 µM.

Turning to `CCCSc1nc2nc(C)cc(N3CC[C@@H](C)[C@@H](N(C)c4ncnc5[nH]ccc45)C3)n2n1`, the IC50 turned out to be 51.2 µM in the data set on BGC-823, 20.9 µM with HGC-27 and 15.5 µM with MGC-803. In addition, in data set [1], the IC50 at 72 h was found to be 67.1 µM.
